Data from ChEMBL document CHEMBL1128440 (J Med Chem, 1995).
Values joined by “and” are separate entries in the source; they are usually repeats but may differ in a detail not shown here. Identical values can stand only once.

Tests used:
[1] = species: Rattus norvegicus; test: Tissue biodistribution into estrogen-primed immature female rat uterus at 1 hr time interval; format: ADME, organism-based; conditions: in vivo
Outline: (§1)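 Immature female Sprague-Dawley rats (25 days old, ≈50 g, five per time point) primed with estradiol, 5 μg sc daily for 2 days in 50% ethanol/sunflower seed oil, used 24 h after the last injection. The 18F-labeled ligand was given iv by tail vein in 10% ethanol/saline. Decapitated at 1 or 3 h; blood and organs weighed and gamma-counted. Reported as %ID/g ± SD, n = 5.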

[2] = species: Rattus norvegicus; test: Tissue biodistribution into estrogen-primed immature female rat ovaries at 1 hr blocked time interval; format: ADME, organism-based; conditions: in vivo; outline: as §1
[3] = species: Rattus norvegicus; test: Tissue biodistribution into estrogen-primed immature female rat lung at 1 hr blocked time interval; format: ADME, organism-based; conditions: in vivo; outline: as §1
[4] = species: Rattus norvegicus; test: Tissue biodistribution into estrogen-primed immature female rat blood at 1 hr low time interval; format: ADME, organism-based; conditions: in vivo; outline: as §1
[5] = species: Rattus norvegicus; test: Tissue biodistribution into estrogen-primed immature female rat liver at 1 hr blocked time interval; format: ADME, organism-based; conditions: in vivo; outline: as §1
[6] = species: Rattus norvegicus; test: Tissue biodistribution into estrogen-primed immature female rat bone at 1 hr blocked time interval; format: ADME, organism-based, Bone element; conditions: in vivo; outline: as §1
[7] = target: T1, Progesterone receptor (Homo sapiens) (UniProt P06401); test: Nonspecific binding affinity against progesterone receptor was estimated relative to compound R5020
T1 sequence (whole entry): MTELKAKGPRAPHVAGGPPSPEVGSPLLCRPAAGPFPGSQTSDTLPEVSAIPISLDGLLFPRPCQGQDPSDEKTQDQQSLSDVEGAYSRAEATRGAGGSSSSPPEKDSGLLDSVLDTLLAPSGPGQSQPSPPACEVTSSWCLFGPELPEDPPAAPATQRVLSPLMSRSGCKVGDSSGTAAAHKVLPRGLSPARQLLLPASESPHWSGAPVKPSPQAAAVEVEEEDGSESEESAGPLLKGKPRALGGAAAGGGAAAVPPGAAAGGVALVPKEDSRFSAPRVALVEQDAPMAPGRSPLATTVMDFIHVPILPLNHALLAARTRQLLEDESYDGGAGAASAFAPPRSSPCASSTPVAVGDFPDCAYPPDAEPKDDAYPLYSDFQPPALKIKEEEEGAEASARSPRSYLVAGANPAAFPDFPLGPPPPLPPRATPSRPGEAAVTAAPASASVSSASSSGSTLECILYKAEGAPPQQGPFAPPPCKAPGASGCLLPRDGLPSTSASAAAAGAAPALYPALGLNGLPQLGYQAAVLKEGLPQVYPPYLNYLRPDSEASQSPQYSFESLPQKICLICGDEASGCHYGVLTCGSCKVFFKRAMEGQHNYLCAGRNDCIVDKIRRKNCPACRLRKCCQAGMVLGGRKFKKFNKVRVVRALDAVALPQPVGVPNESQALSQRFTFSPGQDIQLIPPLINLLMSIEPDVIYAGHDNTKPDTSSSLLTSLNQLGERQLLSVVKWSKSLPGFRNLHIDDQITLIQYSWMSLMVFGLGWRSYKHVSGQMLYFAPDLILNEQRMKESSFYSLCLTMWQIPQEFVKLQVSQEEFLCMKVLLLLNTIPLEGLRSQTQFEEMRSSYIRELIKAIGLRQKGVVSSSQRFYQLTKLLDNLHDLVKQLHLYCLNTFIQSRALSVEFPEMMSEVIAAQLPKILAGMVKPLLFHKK

[8] = species: Rattus norvegicus; test: Tissue biodistribution into estrogen-primed immature female rat uterus at 1 hr low time interval; format: ADME, organism-based; conditions: in vivo; outline: as §1
[9] = species: Rattus norvegicus; test: Tissue biodistribution into estrogen-primed immature female rat uterus at 3 hr time interval; format: ADME, organism-based; conditions: in vivo; outline: as §1
[10] = species: Rattus norvegicus; test: Tissue biodistribution into estrogen-primed immature female rat muscle at 1 hr time interval; format: ADME, organism-based; conditions: in vivo; outline: as §1
[11] = species: Rattus norvegicus; test: Tissue biodistribution into estrogen-primed immature female rat muscle at 1 hr blocked time interval; format: ADME, organism-based; conditions: in vivo; outline: as §1
[12] = species: Rattus norvegicus; test: Tissue biodistribution into estrogen-primed immature female rat ovaries at 3 hr time interval; format: ADME, organism-based, Female gonad; conditions: in vivo; outline: as §1
[13] = species: Rattus norvegicus; test: Tissue biodistribution into estrogen-primed immature female rat lung at 3 hr time interval; format: ADME, organism-based; conditions: in vivo; outline: as §1
[14] = species: Rattus norvegicus; test: Tissue biodistribution into estrogen-primed immature female rat uterus/blood at 3 hr time interval; format: ADME, organism-based; conditions: in vivo; outline: as §1
[15] = Partition coefficient (logP); format: physicochemical; conditions: octanol/water
Outline: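 log P(o/w) (octanol/water) estimated by a reversed-phase HPLC method.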

[16] = species: Rattus norvegicus; test: Tissue biodistribution into estrogen-primed immature female rat blood at 3 hr time interval; format: ADME, organism-based; conditions: in vivo; outline: as §1
[17] = species: Rattus norvegicus; test: Tissue biodistribution into estrogen-primed immature female rat kidney at 1 hr time interval; format: ADME, organism-based; conditions: in vivo; outline: as §1
[18] = species: Rattus norvegicus; test: Tissue biodistribution into estrogen-primed immature female rat brain at 1 hr time interval; format: ADME, organism-based; conditions: in vivo; outline: as §1
[19] = species: Rattus norvegicus; test: Tissue biodistribution into estrogen-primed immature female rat lung at 1 hr time interval; format: ADME, organism-based; conditions: in vivo; outline: as §1
[20] = species: Rattus norvegicus; test: Tissue biodistribution into estrogen-primed immature female rat fat at 1 hr time interval; format: ADME, organism-based, Adipose tissue; conditions: in vivo; outline: as §1
[21] = species: Rattus norvegicus; test: Tissue biodistribution into estrogen-primed immature female rat blood at 1 hr time interval; format: ADME, organism-based; conditions: in vivo; outline: as §1
[22] = species: Rattus norvegicus; test: Tissue biodistribution into estrogen-primed immature female rat kidney at 1 hr blocked time interval; format: ADME, organism-based; conditions: in vivo; outline: as §1
[23] = species: Rattus norvegicus; test: Tissue biodistribution into estrogen-primed immature female rat bone at 1 hr low time interval; format: ADME, organism-based, Bone element; conditions: in vivo; outline: as §1
[24] = species: Rattus norvegicus; test: Tissue biodistribution into estrogen-primed immature female rat muscle at 1 hr low time interval; format: ADME, organism-based; conditions: in vivo; outline: as §1

Injected dose/g [1]: 6.8%
Injected dose/g [2]: 1.65%
Injected dose/g [3]: 1.16%
Injected dose/g [4]: 0.35%
Injected dose/g [5]: 2.49%
Injected dose/g [6]: 1.29%
NSB [7]: 0.83 and 1.06
Injected dose/g [8]: 5.18%
Injected dose/g [9]: 7.83%
Injected dose/g [10]: 0.59%
Injected dose/g [11]: 0.71%
Injected dose/g [12]: 2.62%
Injected dose/g [13]: 0.31%
uterus/blood ratio [14]: 48
logP [15]: 4.11
logP ([15]; read-out: logP): 3.87
Injected dose/g [16]: 0.19%
Injected dose/g [17]: 1.66%
Injected dose/g [18]: 0.57%
Injected dose/g [19]: 2.38%
Injected dose/g [20]: 2.16%
Injected dose/g [21]: 0.38%
Injected dose/g [22]: 1.72%
Injected dose/g [23]: 0.99%
Injected dose/g [24]: 0.41%
SMILES: C[C@]12CCC3C(CCC4=CC(=O)CC[C@@H]43)C1C[C@H]1OC(c3ccco3)O[C@]12C(=O)CF (stereo not given in full)
